The results in this text go back to ChEMBL document CHEMBL4665761, “Optimizing the Benefit/Risk of Acetyl-CoA Carboxylase Inhibitors through Liver Targeting” (J Med Chem, 2020).

Data set [1] can be described thus: Oral bioavailability in Wistar-Hannover rat plasma at 4 mg/kg and measured up to 24 hrs by LC/MS-MS analysis. It counts as ADME, organism-based. In a few lines:
(§1)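 Plasma concentration–time data, n = 2, averaged. Cmax and Tmax read directly from the data. AUC0–24 by the linear trapezoidal rule. F calculated as dose-normalized AUC PO/IV.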

Data set [2] is described as follows: AUC (0 to 24 hrs) in Wistar-Hannover rat plasma at 4 mg/kg, po and measured up to 24 hrs by LC/MS-MS analysis. The format is ADME, organism-based. Further details: route oral, dose 4 mg/kg, time <=24; call rule not given here. The procedure, abridged: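 Male Wistar-Hannover rats (240–350 g), housed singly after 1 week of acclimation, were dosed orally. AUC0–24 came from plasma concentration–time data by the linear trapezoidal rule, averaged for n = 2. Lower detection limit was 1 ng/mL.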

Data set [3] in a line: Tmax in Wistar-Hannover rat plasma at 4 mg/kg, po and measured up to 24 hrs by LC/MS-MS analysis. The format is ADME, organism-based. The procedure, abridged:
as §1

The nature of data set [4]: Genotoxicity in Salmonella typhimurium TA98 by Ames test. It counts as toxicity. The note with it: salmonella enterica subsp. enterica serovar typhimurium. In a few lines: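 Ames test in Salmonella strains TA98, TA100, TA1535 and TA1537, run with and without aroclor-induced rat liver S9 plus NADPH.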
A general note: The Ames test detects mutagens through reverse mutation in bacteria.

Data set [5] is described as follows: Thermodynamic solubility of the compound at pH 7.4 after 24 hrs. It counts as physicochemical. The note with it: buffer, read-out: Therm_solubility.
Data set [6] can be described thus: Toxicity in cynomolgus monkey assessed as reduction in platelet count at >= 30 mg/kg, po after 14 days. The format is organism-based, Macaca fascicularis. The note with it: in vivo.
In data set [7] the target is Solute carrier family 22 member 6 (Homo sapiens, UniProt Q4U2R8). Put plainly: Inhibition of human SLC22A6 expressed in HEK293 cells in presence of para-aminohippuric acid/metformin. The format is cell-based.
Data set [8] has as its target UDP-glucuronosyltransferase 2B7 (Homo sapiens, UniProt P16662). Put plainly: Inhibition of UGT2B7 in human liver microsomes incubated for 60 mins in presence of UDPGA by LC-MS/MS analysis. The format is ADME. (Liver microsomes are a subcellular fraction often used to study metabolism.)
Data set [9] can be described thus: Inhibition of rat ACC2 using acetyl-CoA as substrate incubated for 20 mins in presence of [14C]O3 by liquid scintillation counting method. The procedure, abridged:
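Purified rat isozyme in a 96-well radioenzymatic assay measuring incorporation of [14C]-bicarbonate into [14C]-malonyl-CoA. Dose-response run at saturating ATP, where IC50 approximates Ki for uncompetitive inhibitors.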

Data set [10] is described as follows: Drug uptake in human hepatocytes assessed as active uptake intrinsic clearance at 1 uM up to 15 mins by LC-MS/MS analysis. The format is ADME, cell-based, Hepatocyte. The note with it: 0.25 h.
Data set [11] is described as follows: Unbound plasma concentration in Sprague-Dawley rat at 300 mg/kg, po. The settings on record: in vivo. It counts as ADME, organism-based. The procedure, abridged:
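Sprague-Dawley rats given a single oral dose in 0.5% methyl cellulose vehicle. Unbound plasma concentration measured at 300 mg/kg.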

Data set [12] in a line: Clearance in cynomolgus monkey plasma at 1 mg/kg, iv and measured up to 72 hrs by LC/MS-MS analysis. The format is ADME, organism-based, Macaca fascicularis. The procedure, abridged: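 Cynomolgus monkeys dosed 1 mg/kg IV as the tris salt in 2% N-methylpyrrolidone/98% sulfobutylether-β-cyclodextrin (12.5%) in 50 mM TRIS, pH 8.0, or PO as the tris salt. Plasma was analysed by LC-MS/MS, n = 2. CL = IV dose/AUC; Vss = dose/(AUC × elimination rate constant); Cmax taken from observed data.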

For another data set, the system named is TK6. Put plainly: Genotoxicity in human TK6 cells by micronucleus test. It counts as toxicity, cell-based. The procedure, abridged: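 In vitro micronucleus assay in Chinese hamster ovary or TK6 cells, run with and without metabolic activation by aroclor-induced rat liver S9 fraction plus NADPH.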
Data set [13] can be described thus: Inhibition of DNL in cynomolgus monkey assessed as fructose-induced DNL level at 10 mg/kg, po after 9 hrs relative to control. The format is functional. The note with it: Macaca fascicularis. The procedure, abridged:
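Male cynomolgus macaques were fasted overnight and enriched with plasma D2O, then given a single 10 mg/kg PO dose. Fructose was given orally every 30 min from t = 0, with a banana at hours 2 and 3. Deuterium incorporation into plasma TG palmitate was followed over 9 h, n = 12, mean ± SEM, versus vehicle.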

A further data set deals with Cytochrome P450 2C9 (Homo sapiens, UniProt P11712). The experiment in a line: inhibition of CYP2C9 in human liver microsomes. It counts as ADME.
Data set [14] has as its target UDP-glucuronosyltransferase 1A6 (Homo sapiens, UniProt P19224). Put plainly: Inhibition of UGT1A6 in human liver microsomes incubated for 90 mins in presence of UDPGA by LC-MS/MS analysis. It counts as ADME.
Data set [15] addresses Solute carrier organic anion transporter family member 1B1 (Homo sapiens, UniProt Q9Y6L6). Put plainly: Inhibition of human OATP1B1 expressed in HEK293 cells n presence of rosuvastatin. It counts as cell-based.
Data set [16] in a line: Drug uptake in Wistar-Hannover rat assessed as plasma concentration at 10 mg/kg, po after 6 hrs by LC/MS-MS analysis. The format is ADME, organism-based. The procedure, abridged:
(§2)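 Male Wistar-Hannover rats, n = 2 or 3, given an oral suspension in 0.5% methyl cellulose with 0.1% Tween 80; one compound was dosed as the HCl salt. Total plasma and liver concentrations were measured 6 h post-dose. Kp = liver/plasma total concentration. Kpu,u uses fu values from equilibrium dialysis.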

Data set [17] can be described thus: Drug uptake in Wistar-Hannover rat liver at 10 mg/kg, po after 6 hrs by LC/MS-MS analysis. The format is ADME, organism-based. The note with it: read-out: Drug uptake. The procedure, abridged:
as §2

Data set [18] addresses Broad substrate specificity ATP-binding cassette transporter ABCG2 (Homo sapiens, UniProt Q9UNQ0). Put plainly: Inhibition of human ABCG2 expressed in MDCK2-LE cells in presence of […]. The format is cell-based, MDCKII-LE.
For another data set, the target named is Cytochrome P450 2B6 (Homo sapiens, UniProt P20813). Put plainly: inhibition of CYP2B6 in human liver microsomes. It counts as ADME.
The nature of data set [19]: Ratio of drug uptake in Wistar-Hannover rat liver to plasma at 10 mg/kg, po after 6 hrs by LC/MS-MS analysis. It counts as ADME, organism-based. The settings on record: liver and plasma. The procedure, abridged: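 Male Wistar-Hannover rats (n = 2 or 3) dosed orally as a suspension in 0.5% methyl cellulose with 0.1% Tween 80. Plasma and liver sampled 6 h post-dose. Kp is total liver/plasma; Kpu,u uses unbound fractions from equilibrium dialysis of plasma and liver.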

Another data set deals with Acetyl-CoA carboxylase 1 (Homo sapiens, UniProt Q13085). Put plainly: Uncompetitive inhibition of human ACC1 incubated for 15 mins in presence of ATP by Line weaver-Burk plot analysis. The procedure, abridged: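 Radioenzymatic assay with purified ACC isozymes, measuring [14C]-bicarbonate incorporation into [14C]-malonyl-CoA. Mode of inhibition taken from substrate concentration-dependence experiments varying ATP or carbonate. IC50 dose-response run at saturating ATP.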

For data set [20], the target named is Voltage-gated inwardly rectifying potassium channel KCNH2 (Homo sapiens, UniProt Q12809). Put plainly: Inhibition of human ERG at 100 uM.
Data set [21] has as its target Solute carrier organic anion transporter family member 1B3 (Homo sapiens, UniProt Q9NPD5). Put plainly: Inhibition of human OATP1B3 expressed in HEK293 cells n presence of rosuvastatin. The format is cell-based.
Data set [22] in a line: Fraction unbound in human plasma by equilibrium dialysis method. The format is ADME, cell-free.
A further data set concerns the target Cytochrome P450 3A4 (Homo sapiens, UniProt P08684). Put plainly: Activation of CYP3A4 in human hepatocytes at 0.5 to 200 uM. The format is ADME, cell-based, Hepatocyte. The note with it: dose 0.5-200 µM. The procedure, abridged: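 Individual human hepatocyte lots treated at 0.5–200 µM. Read-out is CYP3A4 enzyme activity.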
Data set [23] in a line: Drug excretion in Wistar-Hannover rat urine at 1 mg/kg, iv and measured up to 24 hrs by LC/MS-MS analysis. The format is ADME, organism-based. The settings on record: read-out: Drug excretion.

Molecules are shown by their SMILES. ≈ marks a conversion by molar mass, not a printed value.

Sequence of Voltage-gated inwardly rectifying potassium channel KCNH2 (Q12809 whole entry): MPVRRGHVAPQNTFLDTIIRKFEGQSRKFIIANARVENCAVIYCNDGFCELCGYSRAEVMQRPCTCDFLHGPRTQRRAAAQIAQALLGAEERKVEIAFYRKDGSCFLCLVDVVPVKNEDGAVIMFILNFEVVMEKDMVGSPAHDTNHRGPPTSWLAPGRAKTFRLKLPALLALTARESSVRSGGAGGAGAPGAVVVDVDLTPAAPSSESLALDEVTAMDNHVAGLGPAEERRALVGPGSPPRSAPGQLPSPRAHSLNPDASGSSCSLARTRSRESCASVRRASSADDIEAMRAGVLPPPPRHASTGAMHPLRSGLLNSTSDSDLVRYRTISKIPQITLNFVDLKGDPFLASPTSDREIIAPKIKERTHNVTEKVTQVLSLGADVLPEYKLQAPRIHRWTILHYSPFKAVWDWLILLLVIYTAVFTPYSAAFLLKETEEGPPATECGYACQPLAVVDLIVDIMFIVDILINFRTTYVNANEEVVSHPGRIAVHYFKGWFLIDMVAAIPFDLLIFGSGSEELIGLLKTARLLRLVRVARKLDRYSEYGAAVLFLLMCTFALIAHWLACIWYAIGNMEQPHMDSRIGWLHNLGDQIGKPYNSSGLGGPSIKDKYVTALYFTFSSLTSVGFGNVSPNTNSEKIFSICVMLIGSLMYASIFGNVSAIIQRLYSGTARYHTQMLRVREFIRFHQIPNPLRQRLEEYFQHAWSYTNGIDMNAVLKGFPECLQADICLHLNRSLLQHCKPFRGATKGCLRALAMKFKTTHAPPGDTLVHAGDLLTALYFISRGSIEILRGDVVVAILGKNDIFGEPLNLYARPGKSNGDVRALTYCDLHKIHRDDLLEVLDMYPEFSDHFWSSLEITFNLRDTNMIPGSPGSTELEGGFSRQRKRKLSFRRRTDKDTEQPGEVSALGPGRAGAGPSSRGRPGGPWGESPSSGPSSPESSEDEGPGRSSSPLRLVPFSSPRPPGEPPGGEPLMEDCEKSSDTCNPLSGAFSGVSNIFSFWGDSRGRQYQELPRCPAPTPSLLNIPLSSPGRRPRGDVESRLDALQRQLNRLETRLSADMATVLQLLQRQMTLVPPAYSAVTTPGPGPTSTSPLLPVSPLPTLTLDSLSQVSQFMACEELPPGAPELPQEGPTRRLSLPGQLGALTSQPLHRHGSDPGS
Sequence of UDP-glucuronosyltransferase 2B7 (P16662 whole entry): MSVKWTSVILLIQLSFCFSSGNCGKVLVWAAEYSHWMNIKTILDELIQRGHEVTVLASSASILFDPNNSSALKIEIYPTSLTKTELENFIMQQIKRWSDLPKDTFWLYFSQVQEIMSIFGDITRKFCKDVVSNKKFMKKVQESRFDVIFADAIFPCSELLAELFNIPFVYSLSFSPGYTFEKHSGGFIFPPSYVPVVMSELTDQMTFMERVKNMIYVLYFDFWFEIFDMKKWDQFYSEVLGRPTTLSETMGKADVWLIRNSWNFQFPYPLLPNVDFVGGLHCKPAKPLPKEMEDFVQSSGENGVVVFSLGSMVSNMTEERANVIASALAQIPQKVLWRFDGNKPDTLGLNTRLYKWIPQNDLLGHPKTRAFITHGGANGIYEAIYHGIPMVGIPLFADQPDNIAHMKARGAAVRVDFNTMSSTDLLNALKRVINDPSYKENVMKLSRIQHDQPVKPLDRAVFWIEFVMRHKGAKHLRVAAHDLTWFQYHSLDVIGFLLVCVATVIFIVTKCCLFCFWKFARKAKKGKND
Sequence of Solute carrier family 22 member 6 (Q4U2R8 whole entry): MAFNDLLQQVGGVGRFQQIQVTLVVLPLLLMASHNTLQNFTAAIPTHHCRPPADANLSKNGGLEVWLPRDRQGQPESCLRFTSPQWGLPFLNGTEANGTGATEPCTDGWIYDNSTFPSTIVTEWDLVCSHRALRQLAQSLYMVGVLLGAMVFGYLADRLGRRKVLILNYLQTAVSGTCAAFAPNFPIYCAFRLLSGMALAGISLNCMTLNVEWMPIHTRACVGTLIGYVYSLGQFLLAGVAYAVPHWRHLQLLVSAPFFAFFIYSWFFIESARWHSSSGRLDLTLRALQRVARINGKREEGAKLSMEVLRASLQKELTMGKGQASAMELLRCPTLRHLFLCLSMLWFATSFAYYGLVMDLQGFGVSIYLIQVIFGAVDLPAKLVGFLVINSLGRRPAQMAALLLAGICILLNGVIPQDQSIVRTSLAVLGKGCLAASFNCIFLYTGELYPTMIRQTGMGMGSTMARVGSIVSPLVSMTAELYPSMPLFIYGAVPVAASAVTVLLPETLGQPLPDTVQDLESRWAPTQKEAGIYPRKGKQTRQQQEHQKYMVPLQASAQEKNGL
Sequence of Solute carrier organic anion transporter family member 1B1 (Q9Y6L6 whole entry): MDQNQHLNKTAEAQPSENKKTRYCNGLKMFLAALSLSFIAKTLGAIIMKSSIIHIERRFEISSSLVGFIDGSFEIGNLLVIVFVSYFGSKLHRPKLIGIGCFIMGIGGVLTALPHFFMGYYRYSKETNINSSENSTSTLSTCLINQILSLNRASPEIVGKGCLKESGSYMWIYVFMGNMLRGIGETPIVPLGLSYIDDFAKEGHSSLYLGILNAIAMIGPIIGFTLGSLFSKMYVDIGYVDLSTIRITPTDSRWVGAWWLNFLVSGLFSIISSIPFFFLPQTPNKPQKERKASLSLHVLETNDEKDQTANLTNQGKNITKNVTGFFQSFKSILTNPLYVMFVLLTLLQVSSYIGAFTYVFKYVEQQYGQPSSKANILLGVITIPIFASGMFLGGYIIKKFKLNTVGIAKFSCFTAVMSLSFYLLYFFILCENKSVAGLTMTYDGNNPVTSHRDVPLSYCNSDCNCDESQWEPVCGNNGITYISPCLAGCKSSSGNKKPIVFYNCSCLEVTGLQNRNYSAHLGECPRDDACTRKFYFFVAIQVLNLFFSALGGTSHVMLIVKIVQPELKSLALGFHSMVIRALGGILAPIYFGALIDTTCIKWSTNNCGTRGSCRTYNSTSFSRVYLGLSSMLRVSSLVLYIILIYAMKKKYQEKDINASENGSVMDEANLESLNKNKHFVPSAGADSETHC
Sequence of UDP-glucuronosyltransferase 1A6 (P19224 whole entry): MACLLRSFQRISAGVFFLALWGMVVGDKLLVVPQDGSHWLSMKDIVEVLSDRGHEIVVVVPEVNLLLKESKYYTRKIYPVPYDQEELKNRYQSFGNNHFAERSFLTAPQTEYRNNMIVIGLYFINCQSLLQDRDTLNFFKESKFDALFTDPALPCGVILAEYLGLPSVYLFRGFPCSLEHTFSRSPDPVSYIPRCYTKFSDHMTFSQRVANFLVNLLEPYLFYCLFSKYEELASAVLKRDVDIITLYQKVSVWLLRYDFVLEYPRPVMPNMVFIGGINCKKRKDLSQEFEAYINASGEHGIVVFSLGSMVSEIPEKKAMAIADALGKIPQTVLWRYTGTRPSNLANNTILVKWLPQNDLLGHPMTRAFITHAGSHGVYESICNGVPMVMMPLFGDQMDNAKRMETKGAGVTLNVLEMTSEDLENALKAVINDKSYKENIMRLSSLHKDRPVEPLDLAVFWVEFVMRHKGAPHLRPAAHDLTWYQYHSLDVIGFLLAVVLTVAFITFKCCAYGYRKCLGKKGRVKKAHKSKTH
Sequence of Cytochrome P450 3A4 (P08684 whole entry): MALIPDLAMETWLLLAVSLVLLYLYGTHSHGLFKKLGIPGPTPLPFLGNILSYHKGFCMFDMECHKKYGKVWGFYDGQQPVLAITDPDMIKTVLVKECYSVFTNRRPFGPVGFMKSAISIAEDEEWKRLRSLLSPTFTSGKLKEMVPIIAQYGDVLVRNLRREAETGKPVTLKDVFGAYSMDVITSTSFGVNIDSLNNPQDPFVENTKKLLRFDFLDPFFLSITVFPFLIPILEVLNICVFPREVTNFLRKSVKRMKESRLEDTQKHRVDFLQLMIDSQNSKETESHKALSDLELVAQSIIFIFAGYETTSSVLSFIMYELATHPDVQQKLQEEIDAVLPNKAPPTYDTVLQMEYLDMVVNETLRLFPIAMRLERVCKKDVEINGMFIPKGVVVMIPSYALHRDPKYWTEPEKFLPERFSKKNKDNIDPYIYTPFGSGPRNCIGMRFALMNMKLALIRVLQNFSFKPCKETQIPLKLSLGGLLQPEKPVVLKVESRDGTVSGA
Sequence of Solute carrier organic anion transporter family member 1B3 (Q9NPD5 whole entry): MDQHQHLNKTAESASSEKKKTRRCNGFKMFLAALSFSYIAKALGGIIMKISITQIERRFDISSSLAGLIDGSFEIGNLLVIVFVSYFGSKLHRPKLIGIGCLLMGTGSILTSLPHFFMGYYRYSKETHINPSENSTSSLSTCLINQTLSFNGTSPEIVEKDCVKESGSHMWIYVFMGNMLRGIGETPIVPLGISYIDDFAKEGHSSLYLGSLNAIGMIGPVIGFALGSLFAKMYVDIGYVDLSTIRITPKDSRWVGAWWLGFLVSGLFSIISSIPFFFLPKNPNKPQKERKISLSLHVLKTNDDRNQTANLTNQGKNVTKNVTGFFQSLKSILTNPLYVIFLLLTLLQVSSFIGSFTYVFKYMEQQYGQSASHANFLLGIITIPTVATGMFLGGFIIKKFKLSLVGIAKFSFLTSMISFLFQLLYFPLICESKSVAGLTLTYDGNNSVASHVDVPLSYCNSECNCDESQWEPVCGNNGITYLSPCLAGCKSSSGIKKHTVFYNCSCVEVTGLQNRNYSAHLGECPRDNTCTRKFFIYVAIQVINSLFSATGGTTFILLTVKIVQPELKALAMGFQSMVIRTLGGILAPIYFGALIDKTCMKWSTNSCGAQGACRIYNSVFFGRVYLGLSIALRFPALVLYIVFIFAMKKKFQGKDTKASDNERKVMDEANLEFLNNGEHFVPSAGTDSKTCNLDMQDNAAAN

A word on the bioavailability: it is dose-corrected exposure relative to a reference, in per cent. Broadly, the AUC(0-t) is exposure summed from dosing to a finite time, without extrapolation to infinity. As a reminder, the Tmax is the time from dosing to the highest level. In turn, `COc1cc(C(=O)N2CCC3(CC2)CC(=O)c2nn(C(C)(C)C)cc2O3)cc(-c2ccc(C(=O)O)cc2)n1` displayed a bioavailability in data set [1] of 27%. Further, the AUC(0-t) in data set [2] turned out to be 322 ng·h/mL. In [3], the Tmax worked out at 45 min.
What is called IC50 is the concentration needed to halve the response being measured. Usually clearance stands for the rate of elimination divided by the concentration. What is called inhibition in vivo is the relative decrease from the control value, in per cent. As a reminder, the Kp is tissue or fluid exposure divided by exposure in the circulation. As a reminder, the fraction unbound is the share of the substance not bound to proteins or other matrix. On to `COc1cc(C(=O)N2CCC3(CC2)CC(=O)c2c(cnn2C(C)C)C3)cc(-c2ccc(C(=O)O)cc2)n1` [CLESACOSTAT], for which the Activity result in data set [4] is on record as “Non-Toxic”; in data set [6] it was “Toxic”; in the data set with TK6, “Non-Toxic”; on Cytochrome P450 3A4, “Not Active”. Besides, the solubility thermodynamic at 24 h in data set [5] worked out at 234 µM (≈ 118 µg/mL). Further, the IC50 is > 30 µM in data set [7]; > 20 µM in data set [8]; 0.00824 µM in data set [9]; > 50 µM against Cytochrome P450 2C9; > 20 µM in [14]; 11.7 µM in data set [15]. The IC50 in [18] was 68 µM; at Cytochrome P450 2B6, > 50 µM; on Acetyl-CoA carboxylase 1, 0.0124 µM; in data set [21], 137 µM. The CLH in data set [10] was found to be 24 µL/min/mg. Further, in data set [11], the “Cp(f)” value amounted to 119.4 nM. In data set [12], this compound came in with a clearance of 1.3 mL/min/kg. Besides, the inhibition in vivo at 10 mg/kg in data set [13] was 100%. The concentration at 6 h in data set [16] was 314 ng/mL; in data set [17], 24600 ng/mL. For the same compound, the Kp at 6 h in data set [19] worked out at 78. Besides, in data set [20], the “inhibition (INH)” value was “Not Active”. The fraction unbound in data set [22] was determined as 0.006. The dose excreted at 24 h in data set [23] is < 2%.
